An excerpt weighted towards active compounds, which were near 4% of everything screened.
NTR1 ag – agonists of human NTR1, primary screen, imaging, U2OS cells, beta-arrestin-GFP, high content; Neurotensin receptor type 1 (Homo sapiens), P30989; NTR1-U2OS beta-arrestin-GFP spot imaging, agonist mode; activation, % at 20 µM; 0.17% of 330,000 active;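 active = activation at or above 40% of the spot to cytoplasm intensity ratio, with at least 20 cells analyzed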;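 note: 0% = DMSO without peptide and 100% = 100 nM NTR1 peptide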
Target sequence (P30989 whole entry, looked up): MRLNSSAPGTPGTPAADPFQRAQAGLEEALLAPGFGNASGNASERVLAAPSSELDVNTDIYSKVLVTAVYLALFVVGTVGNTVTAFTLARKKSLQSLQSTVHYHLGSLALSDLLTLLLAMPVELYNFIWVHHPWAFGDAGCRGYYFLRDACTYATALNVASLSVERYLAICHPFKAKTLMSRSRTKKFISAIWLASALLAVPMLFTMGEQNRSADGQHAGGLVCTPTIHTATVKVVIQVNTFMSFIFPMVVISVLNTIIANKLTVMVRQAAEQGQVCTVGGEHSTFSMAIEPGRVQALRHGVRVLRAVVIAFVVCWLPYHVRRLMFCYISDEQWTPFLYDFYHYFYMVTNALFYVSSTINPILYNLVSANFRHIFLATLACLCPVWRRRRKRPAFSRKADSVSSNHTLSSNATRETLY
OX1R antag-1 – antagonists of human orexin 1 receptor (OX1R). Orexin/Hypocretin receptor type 1 (Homo sapiens), O43613. OX1R-expressing cells, FRET antagonist read-out. inhibition, % at 6.6 µM. 1.8% of 330,000 active. AID 485270, 2010; in the data active = inhibition mostly above about 38%, no sharp cut-off; inactive = mostly below about 40%;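 note: 0% = agonist challenge alone and 100% = reference antagonist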
OX1R antag-2 – OX1R (HCRTR1) antagonists, primary screen, fluorescence, CHO/OX1R cells, Fluo-8 calcium, orexin A; Orexin/Hypocretin receptor type 1 (Homo sapiens), O43613; Fluo-8 calcium fluorescence; inhibition, % at 5 µM; 0.43% of 330,000 active; AID 434989, 2010;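 active = inhibition above its plate's threshold, mean inhibition of all tested compounds on the plate plus 3 SD, cut at about 37% in these data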;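 note: 0% = orexin A challenge wells and 100% = SB-334867-A antagonist wells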
TAAR1 ag – human TAAR1 agonists, primary screen, Fluo-8 calcium fluorescence, CHO RD-HGA16 cells | vehicle wells 0%, saturating PEA agonist 100% | activation, % at 3 µM | 0.99% of 360,000 active;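 active = activation above the mean activation of all test compounds in the run plus 3 SD, cut at about 38% in these data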
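System: CHO-derived RD-HGA16 cells with stable Gα16 and human TAAR1 / Times: 17-24 h plating, Fluo-8 75 min 37 °C, 30 min RT / Technique: calcium-sensitive Fluo-8 signal, excitation 470-495, emission 515-575 nm / Measure: % activation relative to PEA EC100 response / Benchmarks: DMSO and PEA EC100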
CHO parental Ca – ATP-evoked calcium signal inhibitors, parental CHO, primary screen, counter-screen for OX1R antagonist project, cell-based, fluorescence, Fluo-8 calcium dye; inhibition, % at 5.6 µM; 0.63% of 330,000 active; AID 463079, 2010; parental CHO-K1, ATP-induced calcium, Fluo-8 fluorescence;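 active = inhibition above that plate's mean sample inhibition plus 3 SD, cut at about 26% in these data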;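 note: 0% = ATP-challenged DMSO wells and 100% = DMSO wells without ATP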
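Test system: parental CHO cells; detection: calcium-sensitive Fluo-8 fluorescence; evaluation: percent inhibition of calcium signal; also added: ATP as calcium-mobilizing challenge; repeats: one well per compound; control set: ATP-challenged DMSO wells low, unchallenged DMSO wells high; compound: single nominal dose of 5.6 µM per compound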
TAAR1 antag – human TAAR1 antagonists, primary screen, Fluo-8 calcium fluorescence, CHO RD-HGA16 cells; Trace amine-associated receptor 1 (Homo sapiens), Q96RJ0; antagonist; inhibition, % at 3 µM; 1.5% of 360,000 active;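 active = inhibition above a per-plate cutoff, the mean inhibition of test compounds on that plate plus 3 SD, cut at about 49% in these data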;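 note: 0% = DMSO plus EC80 beta-PEA response and 100% = DMSO alone without agonist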
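Material: RD-HGA16 CHO cells with stable hTAAR1 and Gα16; Dosing: single nominal final test compound concentration of 3 µM; Schedule: seeding 17-24 h prior, 75-min 37 °C, 30-min RT dye loading; Detection: kinetic Fluo-8 calcium fluorescence measurement; Measure: % inhibition from peak post-agonist over basal fluorescence ratio; Benchmarks: vehicle and agonist controls.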
TAAR1 ag conf – human TAAR1 agonists, retest of hits, confirmation, Fluo-8 calcium fluorescence, CHO RD-HGA16 cells; shares compounds with TAAR1 ag; scaled: DMSO 0%, maximal phenethylamine 100%; activation, % at 3 µM; 82% of 2,400 active; AID 651783, 2012;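 active = activation above a cutoff set at the run's mean compound activation plus 3 SD, cut at about 39% in these data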
Ga16 ag counter – nonselective calcium mobilization agonists, CHO-Ga16 cells, counter-screen for hTAAR1 agonist project, cell-based, fluorescence, CHO-Ga16 parental line; shares compounds with TAAR1 ag; Fluo-8 calcium fluorescence; normalized to maximal ATP response, DMSO zero; activation, % at 3 µM; 50% of 2,400 active;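 active = activation above the run cutoff, the mean activation over all tested wells plus 3 SD, cut at about 12% in these data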;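 note: 0% = DMSO wells and 100% = maximal ATP response on the peak over basal ratio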
TAAR1 desensitize – TAAR1 desensitization by agonist hits, confirmation, counter-screen for TAAR1 agonist project, cell-based, fluorescence, tachyphylaxis | 46% of 2,400 active | inhibition, % at 3 µM | shares compounds with TAAR1 ag | CHO RD-HGA16 hTAAR1, Fluo-8 calcium, beta-PEA response inhibition;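 active = inhibition above the run cutoff, the mean inhibition of all test compounds plus 3 SD, cut at about 49% in these data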;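 note: beta-PEA stimulus applied at its EC80; loss of beta-PEA calcium signal after compound pretreatment read as receptor desensitization; 0% = DMSO with beta-PEA at EC80 and 100% = DMSO alone without agonist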
Ga16 nonsel ant – inhibition of ATP-evoked calcium response in CHO-Ga16 cells, counter-screen for TAAR1 agonist project, cell-based, fluorescence | shares compounds with TAAR1 ag | CHO-Ga16 ATP-induced calcium, Fluo-8 fluorescence | inhibition, % at 3 µM | 39% of 2,400 active;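 active = inhibition above the plate's mean compound inhibition plus 3 SD, computed per plate, cut at about 22% in these data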;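 note: 0% = EC80 ATP with DMSO and 100% = DMSO wells without ATP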
Numbers without * were called inactive; / = no result given.

SMILES	NTR1 ag	OX1R antag-1	OX1R antag-2	TAAR1 ag	CHO parental Ca	TAAR1 antag	TAAR1 ag conf	Ga16 ag counter	TAAR1 desensitize	Ga16 nonsel ant
Cn1c(CN2CCCCC2)nc2cc(NS(=O)(=O)c3ccc(Cl)cc3)ccc21	2	8	13	70*	-12	9	77*	41*	39	23*
O=C1C2CC=C(Cl)CC2C(=O)N1CCN1CCOCC1 (stereo unspecified)	0	13	-11	5	-12	5	/	/	/	/
CC1Sc2ccc(S(=O)(=O)CCC(=O)N3CCc4ccccc43)cc2NC1=O (stereo unspecified)	0	4	-49	15	-13	0	/	/	/	/
Cc1cc(C)cc(-n2c(C)cc(/C=N/NC(=O)CSc3ncccn3)c2C)c1	1	4	-10	45*	-18	27	50*	32*	55*	33*
CCN(C[C@H]1N[C@@](C)(C(=O)OC)[C@H]2C(=O)N(C)C(=O)[C@@H]12)S(=O)(=O)c1ccc(-c2ccccc2)cc1	1	1	-24	3	-17	4	/	/	/	/
C[C@H](CO)N1C[C@H](C)[C@@H](CN(C)C(=O)Nc2ccc(C(C)(C)C)cc2)OCc2cn(nn2)CCCC1=O	/	/	/	1	/	-11	/	/	/	/
COC(=O)Cc1nnn2c1[C@H](C)[C@H](c1cccc(OC)c1OC)OCC2	/	/	/	3	/	-5	/	/	/	/
O=c1c2ccccc2nnn1Cc1nnc(-c2ccccc2Br)o1	-2	17	-37	67*	-24	-1	115*	80*	22	1
Nc1nonc1-n1nnc(C(=O)N/N=C/c2ccc(Br)cc2)c1-c1ccc2c(c1)OCO2	17	-1	-1	154*	-1	93*	150*	112*	97*	81*
Cc1nc(NCCc2ccccc2)c2nnn(Cc3ccccc3Cl)c2n1	1	-7	-5	86*	-8	79*	91*	8	85*	8
CCc1cccc(CC)c1NC(=O)COC(=O)c1ccc2c(c1)S(=O)(=O)c1ccccc1C2=O	1	33	-19	-1	-12	-1	/	/	/	/
CC(C)(C)OC(=O)NCCc1onc(-c2cccc([N+](=O)[O-])c2)c1C(=O)O	/	/	/	0	/	-13	/	/	/	/
CCN(Cc1ccccc1)S(=O)(=O)c1ccc(C(=O)Nc2nnc(-c3ccccc3OC)o2)cc1	2	6	-26	43*	-29	23	19	28*	39	33*
O=c1c2ccccc2sn1-c1ccccc1	-2	46	20	55*	48*	50*	38*	27*	29	32*
COC(=O)C1=C(C)N(Cc2ccc(C(F)(F)F)cc2)C(=NCc2ccc(C(F)(F)F)cc2)NC1c1ccccc1 (stereo unspecified)	/	/	/	11	/	8	/	/	/	/
Cc1ccccc1C(=O)N[C@@H](Cc1cccnc1)C(=O)N1CCC[C@H]1C(=O)NCCc1ccccc1Cl	/	/	/	41*	/	48	84*	19*	84*	4
Nc1nonc1-n1nnc(C(=O)N/N=C/c2ccc3c(c2)OCO3)c1-c1ccccc1	0	29	-17	75*	-22	7	45*	26*	16	11
